Results published in ChEMBL document CHEMBL1136923, “Highly potent, orally available anti-inflammatory broad-spectrum chemokine inhibitors” (J Med Chem, 2009).
Each block holds one molecule with its values, some of them ahead of it.

How the values were obtained:
Mus musculus [1] = experiment: Antiinflammatory activity in sc dosed mouse assessed as inhibition of LPS-induced TNFalpha upregulation measured 2 hrs after LPS challenge relative to control; format: functional
Procedure, shortened: (§1)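 Murine sublethal LPS endotoxemia screen. LPS is injected intraperitoneally and serum TNF-α is measured 2 h later as the end point. Compound is given subcutaneously or orally in a vehicle of 0.6% DMSO plus 1% carboxymethylcellulose (final concentrations) in sterile water. Values are % relative to control.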

Mus musculus [2] = experiment: Antiinflammatory activity in mouse assessed as inhibition of LPS-induced TNFalpha upregulation at 0.3 ug, sc measured 2 hrs after LPS challenge; format: functional
Procedure, shortened: (§2)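 Murine sublethal endotoxemia: LPS given intraperitoneally, with serum TNF-α measured 2 h after the LPS injection as the end point. Compound was given subcutaneously or orally. Vehicle was 0.6% DMSO and 1% carboxymethylcellulose (final concentrations) in sterile water. Effect is reported as % relative to control.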

Mus musculus [3] = experiment: Antiinflammatory activity in sc dosed mouse assessed as inhibition of LPS-induced TNFalpha upregulation measured 2 hrs after LPS challenge; format: functional
Mus musculus [4] = experiment: Antiinflammatory activity in mouse assessed as inhibition of LPS-induced TNFalpha upregulation at 300 pg, sc measured 2 hrs after LPS challenge; format: functional
Procedure, shortened: (§3)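 Sublethal murine endotoxemia with LPS given intraperitoneally. Compound was given subcutaneously in vehicle of 0.6% DMSO and 1% carboxymethylcellulose (final concentrations) in sterile water. Serum TNF-α was measured 2 h after LPS injection. Values are expressed as % relative to control.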

Mus musculus [5] = experiment: Antiinflammatory activity in mouse assessed as inhibition of LPS-induced TNFalpha upregulation at 0.03 ug, sc measured 2 hrs after LPS challenge; format: functional; procedure, shortened: as §2
Mus musculus [6] = experiment: Antiinflammatory activity in mouse assessed as inhibition of LPS-induced TNFalpha upregulation at 0.06 mg, sc measured 2 hrs after LPS challenge; format: functional; procedure, shortened: as §3
Mus musculus [7] = experiment: Antiinflammatory activity in mouse assessed as inhibition of LPS-induced TNFalpha upregulation at 0.12 mg, sc measured 2 hrs after LPS challenge; format: functional; procedure, shortened: as §3
Mus musculus [8] = experiment: Antiinflammatory activity in mouse assessed as inhibition of LPS-induced TNFalpha upregulation at 0.003 ug, sc measured 2 hrs after LPS challenge; format: functional; procedure, shortened: as §2
Mus musculus [9] = experiment: Antiinflammatory activity in mouse assessed as inhibition of LPS-induced TNFalpha upregulation at 0.03 mg, sc measured 2 hrs after LPS challenge; format: functional; procedure, shortened: as §3
Mus musculus [10] = experiment: Antiinflammatory activity in mouse assessed as inhibition of LPS-induced TNFalpha upregulation at 0.003 mg, sc measured 2 hrs after LPS challenge; format: functional; procedure, shortened: as §2
Mus musculus [11] = experiment: Antiinflammatory activity in mouse assessed as inhibition of LPS-induced TNFalpha upregulation at 0.015 mg, sc measured 2 hrs after LPS challenge; format: functional; procedure, shortened: as §3
Mus musculus [12] = experiment: Antiinflammatory activity in mouse assessed as inhibition of LPS-induced TNFalpha upregulation at 0.057 ug, po measured 2 hrs after LPS challenge; format: functional; procedure, shortened: as §2
[13] = Fractional bioavailability in Sprague-Dawley rat at 3 mg/kg, po administered as single dose; format: ADME, organism-based; conditions: in vivo
Procedure, shortened: (§4)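 Male Sprague-Dawley rats, three per compound, receive a single oral dose by gavage in 1% carboxymethylcellulose in 0.9% saline, with food and water ad libitum. Plasma is sampled from 5 to 480 min and drug is quantified by positive-mode LC/MS/MS after acetonitrile/formic acid extraction. The lower limit of quantitation is about 2 ng/mL. Exposure is AUC(0→t) by the linear/log trapezoidal rule, and F is oral fractional bioavailability.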

[14] = target: C-C chemokine receptor type 2 (Homo sapiens) (UniProt P41597); experiment: Antagonist activity at CCR2 in human THP1 cells assessed as inhibition of CCL2-induced chemotaxis at 1 nM after 2 hrs by microtiter format trans-well migration assay; format: functional, cell-based; conditions: THP-1
Procedure, shortened: (§5)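 Microtiter trans-well migration assay in Gey's balanced salt solution with 1 mg/mL endotoxin-free BSA, no fetal calf serum. Migration ran 2 h at 37 °C. Compounds dissolved in DMSO and added to both top and bottom compartments, final DMSO 1%.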

[15] = target: C-C chemokine receptor type 2 (Homo sapiens) (UniProt P41597); experiment: Antagonist activity at CCR2 in human THP1 cells assessed as inhibition of CCL2-induced chemotaxis at 1000 nM after 2 hrs by microtiter format trans-well migration assay; format: functional, cell-based; conditions: THP-1; procedure, shortened: as §5
Mus musculus [16] = experiment: Antiinflammatory activity in po dosed mouse assessed as inhibition of LPS-induced TNFalpha upregulation measured 2 hrs after LPS challenge relative to control; format: functional; procedure, shortened: as §1
Mus musculus [17] = experiment: Antiinflammatory activity in mouse assessed as inhibition of LPS-induced TNFalpha upregulation at 0.016 mg, po measured 2 hrs after LPS challenge; format: functional; procedure, shortened: as §2
Mus musculus [18] = experiment: Antiinflammatory activity in mouse assessed as inhibition of LPS-induced TNFalpha upregulation at 0.00013 mg, sc measured 2 hrs after LPS challenge; format: functional
Procedure, shortened: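 Murine sublethal endotoxemia: LPS given intraperitoneally, serum TNF-α measured 2 h after LPS injection. Compound vehicle 0.6% DMSO plus 1% carboxymethylcellulose (final concentrations) in sterile water.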

Mus musculus [19] = experiment: Antiinflammatory activity in mouse assessed as inhibition of LPS-induced TNFalpha upregulation at 0.0023 ug, po measured 2 hrs after LPS challenge; format: functional; procedure, shortened: as §2
[20] = target: C-C chemokine receptor type 2 (Homo sapiens) (UniProt P41597); experiment: Antagonist activity at CCR2 in human THP1 cells assessed as inhibition of CCL2-induced chemotaxis at 0.01 nM after 2 hrs by microtiter format trans-well migration assay; format: functional, cell-based; conditions: THP-1; procedure, shortened: as §5
[21] = target: C-C chemokine receptor type 2 (Homo sapiens) (UniProt P41597); experiment: Antagonist activity at CCR2 in human THP1 cells assessed as inhibition of CCL2-induced chemotaxis at 10 nM after 2 hrs by microtiter format trans-well migration assay; format: functional, cell-based; conditions: THP-1; procedure, shortened: as §5
Mus musculus [22] = experiment: Antiinflammatory activity in mouse assessed as inhibition of LPS-induced TNFalpha upregulation at 0.016 ug, po measured 2 hrs after LPS challenge; format: functional; procedure, shortened: as §2
[23] = Clearance in Sprague-Dawley rat at 1 mg/kg, iv administered as single dose; format: ADME, organism-based; set-up: dose 1 mg/kg, route intravenous; conditions: in vivo
Procedure, shortened: (§6)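 Male Sprague-Dawley rats, three per compound, receive a single intravenous dose in 5% DMSO in 0.9% saline. Food and water are given ad libitum. Plasma is taken at 5, 15, 30, 60, 120, 180, 240 and 480 min. Drug is measured by LC/MS/MS after extraction with 0.1% formic acid in acetonitrile. The curve is back-extrapolated to time zero assuming an initial volume of 0.26 L/kg.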

Mus musculus [24] = experiment: Antiinflammatory activity in mouse assessed as inhibition of LPS-induced TNFalpha upregulation at […], sc measured 2 hrs after LPS challenge; format: functional; procedure, shortened: as §2
[25] = Cmax in Sprague-Dawley rat at 3 mg/kg, po administered as single dose; format: ADME, organism-based; set-up: dose 3 mg/kg, route oral; conditions: in vivo; procedure, shortened: as §4
Mus musculus [26] = experiment: Antiinflammatory activity in mouse assessed as inhibition of LPS-induced TNFalpha upregulation at 0.013 ug, sc measured 2 hrs after LPS challenge; format: functional; procedure, shortened: as §2
Mus musculus [27] = experiment: Antiinflammatory activity in mouse assessed as inhibition of LPS-induced TNFalpha upregulation at 0.0055 ug, sc measured 2 hrs after LPS challenge; format: functional; procedure, shortened: as §2
Mus musculus [28] = experiment: Antiinflammatory activity in mouse assessed as inhibition of LPS-induced TNFalpha upregulation at 0.0013 mg, sc measured 2 hrs after LPS challenge; format: functional; procedure, shortened: as §2
[29] = target: C-C chemokine receptor type 2 (Homo sapiens) (UniProt P41597); experiment: Antagonist activity at CCR2 in human THP1 cells assessed as inhibition of CCL2-induced chemotaxis after 2 hrs by microtiter format trans-well migration assay; format: functional, cell-based; conditions: THP-1; procedure, shortened: as §5
Mus musculus [30] = experiment: Antiinflammatory activity in po dosed mouse assessed as inhibition of LPS-induced TNFalpha upregulation measured 2 hrs after LPS challenge; format: functional
[31] = Half life in Sprague-Dawley rat at 1 mg/kg, iv administered as single dose; format: ADME, organism-based; set-up: dose 1 mg/kg, route intravenous; conditions: in vivo; procedure, shortened: as §6
[32] = Half life in Sprague-Dawley rat at 3 mg/kg, po administered as single dose; format: ADME, organism-based; set-up: dose 3 mg/kg, route oral; conditions: in vivo; procedure, shortened: as §4
[33] = target: C-C chemokine receptor type 2 (Homo sapiens) (UniProt P41597); experiment: Antagonist activity at CCR2 in human THP1 cells assessed as inhibition of CCL2-induced chemotaxis at 100 nM after 2 hrs by microtiter format trans-well migration assay; format: functional, cell-based; conditions: THP-1; procedure, shortened: as §5
Mus musculus [34] = experiment: Antiinflammatory activity in mouse assessed as inhibition of LPS-induced TNFalpha upregulation at 450 pg, po measured 2 hrs after LPS challenge; format: functional; procedure, shortened: as §2
Mus musculus [35] = experiment: Antiinflammatory activity in mouse assessed as inhibition of LPS-induced TNFalpha upregulation at 0.013 mg, sc measured 2 hrs after LPS challenge; format: functional; procedure, shortened: as §2
[36] = target: C-C chemokine receptor type 2 (Homo sapiens) (UniProt P41597); experiment: Antagonist activity at CCR2 in human THP1 cells assessed as inhibition of CCL2-induced chemotaxis at 0.1 nM after 2 hrs by microtiter format trans-well migration assay; format: functional, cell-based; conditions: THP-1; procedure, shortened: as §5
[37] = AUC (0 to t) in Sprague-Dawley rat at 1 mg/kg, iv administered as single dose; format: ADME, organism-based, Plasma; set-up: dose 1 mg/kg, route intravenous; conditions: Sprague-Dawley, plasma
Procedure, shortened: (§7)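 Male Sprague-Dawley rats, three per compound per route, single dose. IV vehicle 5% DMSO in 0.9% saline; oral gavage vehicle 1% carboxymethylcellulose in 0.9% saline; fed ad libitum. Plasma taken 5–480 min post-dose, extracted with 0.1% formic acid in acetonitrile, quantified by LC/MS/MS (positive mode). AUC(0–t) by linear/log trapezoidal rule; IV curve back-extrapolated assuming initial volume 0.26 L/kg.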

[38] = AUC (0 to t) in Sprague-Dawley rat at 3 mg/kg, po administered as single dose; format: ADME, organism-based; set-up: dose 3 mg/kg, route oral; conditions: plasma; procedure, shortened: as §7
[39] = Volume of distribution at steady state in Sprague-Dawley rat at 1 mg/kg, iv administered as single dose; format: ADME, organism-based; set-up: dose 1 mg/kg, route intravenous; conditions: in vivo, read-out: Vdss; procedure, shortened: as §6
Mus musculus [40] = experiment: Antiinflammatory activity in mouse assessed as inhibition of LPS-induced TNFalpha upregulation at 0.61 ug, po measured 2 hrs after LPS challenge; format: functional; procedure, shortened: as §2

Chain of C-C chemokine receptor type 2 (Homo sapiens) (P41597 whole entry, looked up): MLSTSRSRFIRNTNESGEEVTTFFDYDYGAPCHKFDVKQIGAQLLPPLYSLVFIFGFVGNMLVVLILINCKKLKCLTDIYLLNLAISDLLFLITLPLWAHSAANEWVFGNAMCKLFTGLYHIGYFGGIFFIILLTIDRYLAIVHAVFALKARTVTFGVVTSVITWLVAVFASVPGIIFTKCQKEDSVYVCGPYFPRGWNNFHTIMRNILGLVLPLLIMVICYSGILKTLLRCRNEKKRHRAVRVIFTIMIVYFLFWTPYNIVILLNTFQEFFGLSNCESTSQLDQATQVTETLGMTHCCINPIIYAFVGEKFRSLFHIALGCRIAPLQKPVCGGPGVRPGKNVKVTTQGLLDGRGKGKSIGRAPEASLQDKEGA

Compound: C[C@@H]1C[C@H]2[C@@H]3CCC4=CC(=O)C=C[C@]4(C)[C@@]3(F)[C@@H](O)C[C@]2(C)[C@@]1(O)C(=O)CO [DEXAMETHASONE]
- inhibition (INH) (Mus musculus [1]): 90%
- inhibition (INH) (Mus musculus [2]): 69%
- ED50 (Mus musculus [3]): 3 µg/kg
- inhibition (INH) (Mus musculus [4]): 24%
- inhibition (INH) (Mus musculus [5]): 33%
- inhibition (INH) (Mus musculus [6]): 87%
- inhibition (INH) (Mus musculus [7]): 88%
- inhibition (INH) (Mus musculus [8]): 31%
- inhibition (INH) (Mus musculus [9]): 90%
- inhibition (INH) (Mus musculus [10]): 75%
- inhibition (INH) (Mus musculus [11]): 84%

- bioavailability [13]: 71%
- inhibition [14]: 101%
- inhibition [15]: 102%
- inhibition [20]: 33%
- inhibition [21]: 102%
- clearance [23]: 6.8 mL/min/kg
- Cmax [25]: 989 ng/mL
- ED50 [29]: 0.04 nM
- half-life [31]: 2.02 h
- half-life [32]: 2.8 h
- inhibition [33]: 101%
- inhibition [36]: 80%
- AUC(0-t) [37]: 3860 ng·h/mL
- AUC(0-t) [38]: 8220 ng·h/mL
- Vd [39]: 0.7 L/kg
Compound: CC(C)(C)C(=O)N[C@H]1CCCCNC1=O
- inhibition (INH) (Mus musculus [12]): 76%
- inhibition (INH) (Mus musculus [1]): 90%
- inhibition (INH) (Mus musculus [16]): 80%
- ED50 (Mus musculus [3]): 0.1 µg/kg
- inhibition (INH) (Mus musculus [17]): 83%
- inhibition (INH) (Mus musculus [18]): 81%
- inhibition (INH) (Mus musculus [19]): 41%
- inhibition (INH) (Mus musculus [22]): 70%
- inhibition (INH) (Mus musculus [24]): 44%
- inhibition (INH) (Mus musculus [26]): 80%
- inhibition (INH) (Mus musculus [27]): 73%
- inhibition (INH) (Mus musculus [28]): 94%
- ED50 (Mus musculus [30]): 0.1 µg/kg
- inhibition (INH) (Mus musculus [34]): 43%
- inhibition (INH) (Mus musculus [35]): 91%
- inhibition (INH) (Mus musculus [40]): 80%
